# PglD DTNB: blocks C. jejuni PglD acetyltransferase activity. purified PglD enzyme, DTNB colorimetric CoA detection. inhibition, % at 12.5 µM. 360,000 compounds, 0.098% hits. AID 602405; in the data active means inhibition above about 16%, passing the limit was not always enough
# RAD52 inh: blocks human RAD52 DNA annealing; P43351; recombinant RAD52 DNA annealing, FRET fluorescence; inhibition, % at 18.7 µM; 360,000 compounds, 0.46% hits; AID 651710;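 active means every replicate showing at least 50% inhibition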
# rRNA inh HTS: inhibits bacterial ribosomal RNA function over humanized ribosomes; E. coli WT GFP vs humanized-ribosome RFP mutants, fluorescence, 24 h; active compounds read low; DMSO median 0, no signal -100; AID 720706; 350,000 compounds, 1.6% hits; GFP signal change (wild-type ribosome), % (test concentration not listed);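 active means significant combined selectivity score with lowered wild-type GFP, culture density cut under 30%, mutant RFP and density less affected; inactive means any of these conditions unmet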
# E-sel inducer: E-selectin induction on HUVECs. HUVEC E-selectin immunofluorescence imaging; normalized: neutral wells 0, TNF-alpha wells 100. activation, % at 7.58 µM. 260,000 compounds, 0.37% hits. AID 686992;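 active means mean E-selectin-positive cell signal at least 10% of the positive control, reached in at least 60% of replicates, without over 20% cell loss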
#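 System: HUVEC, human umbilical vein endothelial cells; quantity: 3,000 cells/well; buffer or medium: EGM-2 medium, gelatin-coated wells; dosing: single-point compound dose; detection: immunofluorescence imaging; evaluation: % PE-positive cells; benchmarks: TNF-alpha, DMSO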
# RAD54 inh: RAD54 (human) branch migration inhibition; inhibition, % at 10.4 µM; RAD54 Holliday junction branch migration, FAM/BHQ fluorescence; AID 602329; 360,000 compounds, 0.14% hits;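 active means mean normalized replicate activity at least 40 and at least half of replicates scoring 40 or more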;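 further: 0% = median of neutral control wells and 100% = median of positive control wells; inhibitors cause a drop in the FAM fluorescence signal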
# Target sequence (Q92698 whole entry, looked up): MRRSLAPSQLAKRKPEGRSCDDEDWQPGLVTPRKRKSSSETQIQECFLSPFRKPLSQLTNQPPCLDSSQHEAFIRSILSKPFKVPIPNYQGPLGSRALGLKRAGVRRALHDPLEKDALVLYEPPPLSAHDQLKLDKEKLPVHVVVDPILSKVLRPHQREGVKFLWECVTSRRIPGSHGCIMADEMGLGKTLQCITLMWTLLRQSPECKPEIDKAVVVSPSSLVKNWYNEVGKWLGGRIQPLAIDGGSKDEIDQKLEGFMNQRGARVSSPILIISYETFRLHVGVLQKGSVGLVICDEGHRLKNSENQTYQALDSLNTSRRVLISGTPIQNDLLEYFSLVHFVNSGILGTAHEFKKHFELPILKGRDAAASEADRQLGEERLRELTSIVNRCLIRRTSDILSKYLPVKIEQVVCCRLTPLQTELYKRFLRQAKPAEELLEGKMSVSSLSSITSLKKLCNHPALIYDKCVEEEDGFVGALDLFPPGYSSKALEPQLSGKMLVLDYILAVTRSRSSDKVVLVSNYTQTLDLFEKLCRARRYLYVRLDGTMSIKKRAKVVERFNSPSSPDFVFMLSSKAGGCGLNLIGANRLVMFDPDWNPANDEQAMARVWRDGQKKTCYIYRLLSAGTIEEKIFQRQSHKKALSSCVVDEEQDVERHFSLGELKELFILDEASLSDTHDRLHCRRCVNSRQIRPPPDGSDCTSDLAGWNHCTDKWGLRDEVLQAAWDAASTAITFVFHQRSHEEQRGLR
# XiGFP reactiv: reactivates the inactive X chromosome in mouse fibroblasts. 360,000 compounds, 0.055% hits. activation, % at 7.58 µM. XiGFP mouse fibroblasts, % GFP-positive cells imaging, 3 d; cells co-treated with 5-aza-dC sensitizer; scaled so ellipticine positive control = 100%;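 active means mean normalized replicate activation at least 10% and every replicate at or above 10%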;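 further: 0% = median of on-plate neutral control wells and 100% = ellipticine 6 µM median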
#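 Material: SV40-immortalized XiGFP fibroblast cells, line 68-5-11 | Buffer or medium: DMEM containing 5-aza-dC | Dosing: One concentration, pinned | Times: 3 d treatment, 15 min room-temperature fixation | Controls: Ellipticine 6 µM positive control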
# The depositor's hits bear a star; . = no result given. An excerpt weighted towards active compounds, which were near 2% of everything screened.
SMILES,PglD DTNB,RAD52 inh,rRNA inh HTS,E-sel inducer,RAD54 inh,XiGFP reactiv
O=C(C[C@@H]1CC[C@H](NS(=O)(=O)c2ccccc2)[C@H](CO)O1)N1CCN(c2ccccc2)CC1,.,0,-1,0,.,0
O=C(Nc1cccnc1)c1cc(Br)c(Br)s1,5,1,2,0,0,0
CCSc1nc2c(cnn2-c2ccccc2)c(=O)n1N,-3,-17,-17*,0,-15,0
COc1cc2[nH]c(=S)nc(NCCc3ccc(C)cc3)c2cc1OC,.,-14,-26*,.,.,0
COC(=O)c1sccc1NC(=S)N(C)C1CCCCC1,.,-5,-26*,0,.,0
CC(=O)N1[C@@H]2Cn3c(ccc(C4=CCCCC4)c3=O)[C@H]1[C@@H](C(=O)NCc1cc(F)cc(F)c1)[C@@H]2CO,1,0,-3,0,-12,0
Cc1cccc2nc(-c3cccnc3)c(Nc3ccccc3)n12,0,-10,-36*,.,3,0
COc1ccc(CN(C)C[C@@H]2Oc3ccc(NC(=O)c4ccncc4)cc3CC(=O)N([C@H](C)CO)C[C@@H]2C)cc1,-3,-16,-3,0,9,0
Cc1ccccc1N=C(NO)c1nonc1N,.,8,-29*,-2,.,0
COc1ccc(-c2cnc3c(c2)C(=O)N([C@H](C)CO)C[C@@H](C)[C@@H](CN(C)C(=O)Cc2ccccc2)O3)cc1,2,-11,-2,0,6,-1
Cc1cccc(C)c1NC(=O)CN(C)C(=O)c1ccc(-n2cncn2)c([N+](=O)[O-])c1,-2,-1,2,50*,4,0
O=C(Cc1cccc2ccccc12)Nc1cc(Cl)ccc1C(=O)O,8,-10,-50,0,0,0
COc1cccc(CNC(=O)c2cc(S(=O)(=O)N3CCOCC3)cn2C)c1,0,-5,9,0,-3,23*
COc1ccc2c3c([nH]c2c1)[C@@H](CO)N(C(=O)Nc1ccccc1F)CC31CN(C(=O)C2CC2)C1,.,.,0,.,.,0
CCCCN(CC)c1nc(-c2ccncc2)nc2ccccc12,-7,.,.,.,12,.
CSc1ccc(/C=C/c2ccc3cccc(O)c3n2)cc1,.,-17,-30*,.,.,0
S=c1nc(-c2cccc(Cl)c2)[nH][nH]1,.,-8,-3,.,.,0
O=C(C[C@H]1C=C[C@H](NS(=O)(=O)c2ccc(F)cc2)[C@H](CO)O1)NCCc1ccncc1,1,6,2,0,1,0
Cc1ccc2nc(N/N=C/c3ccco3)cc(C)c2c1,-3,-13,-20*,.,23,0
CN(C)C1=NCC(CSC(=N)N)S1 (stereo unspecified),5,-1,-37*,6,-5,0
Cc1nc(N)c(CC(Br)CBr)c(Cl)n1 (stereo unspecified),.,-3,-38*,.,.,0
CC(=O)N1CCN(c2cc(N3CCCC3)c(F)cc2[N+](=O)[O-])CC1,3,-23,-19*,2,3,0
CC1CCN(C2=C(NS(=O)(=O)c3ccccc3)C(=O)c3ccccc3C2=O)CC1,.,-8,-24*,1,.,0
O=c1[nH]c(CN2CCN(c3ccc(O)cc3)CC2)nc2scc(-c3ccc(Cl)cc3)c12,.,-7,-24*,0,.,2
C[C@H](CO)N1C[C@H](C)[C@H](CN(C)S(=O)(=O)c2cccs2)OCCCC[C@H](C)Oc2ccc(NS(=O)(=O)c3cn(C)cn3)cc2C1=O,2,109*,1,.,-1,0
